Our source for the IC50 and ED50 values is ChEMBL document CHEMBL4602726, “Discovery of the First Vitamin K Analogue as a Potential Treatment of Pharmacoresistant Seizures” (J Med Chem, 2020).

The target of one assay is T1, Cytochrome P450 2B6 (Homo sapiens, UniProt P20813).
T1 sequence (P20813 whole entry): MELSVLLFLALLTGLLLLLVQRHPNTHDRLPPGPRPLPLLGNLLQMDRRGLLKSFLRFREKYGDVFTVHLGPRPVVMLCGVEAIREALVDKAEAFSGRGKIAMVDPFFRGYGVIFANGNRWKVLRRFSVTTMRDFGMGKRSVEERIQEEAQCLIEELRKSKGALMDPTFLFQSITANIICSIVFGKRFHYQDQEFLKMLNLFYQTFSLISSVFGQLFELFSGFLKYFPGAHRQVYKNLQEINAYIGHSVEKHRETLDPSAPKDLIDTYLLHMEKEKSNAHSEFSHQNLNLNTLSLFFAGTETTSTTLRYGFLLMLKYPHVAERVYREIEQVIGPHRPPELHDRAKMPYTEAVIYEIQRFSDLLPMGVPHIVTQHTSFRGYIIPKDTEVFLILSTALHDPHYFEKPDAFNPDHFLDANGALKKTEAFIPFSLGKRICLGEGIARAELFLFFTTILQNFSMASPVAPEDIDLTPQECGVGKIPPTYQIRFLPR
The experiment in a line: Inhibition of CYP2B6 in human liver microsomes using isoform-specific probe substrates incubated for 15 to 30 mins by LC-MS/MS analysis. In kind it is ADME. The gist of the method: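 Pooled mixed-gender human liver microsomes 0.2 mg/mL in 100 mM potassium phosphate with 2 mM NADPH. Isoform-specific probe substrates near Km. Organic solvent ≤1% final. Incubated 37°C for 15–30 min, quenched with acetonitrile plus internal standard. Probe metabolites measured by LC-MS/MS; percent inhibition versus vehicle, IC50 by variable-slope sigmoid fit.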
On the technique in general: Liver microsomes are vesicles of endoplasmic reticulum, rich in cytochrome P450 enzymes.

The next assay concerns Mus musculus. Briefly: Anti-seizure activity in ip dosed CF1 mouse assessed as attenuation of clonic forebrain seizures treated 1 hr before PTZ dosing and measured after 30 mins by scPTZ test. In kind it is functional. The gist of the method: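 Male CF-1 mice, n=8 per dose, given compound ip in 0.5% HPMC. PTZ 85 mg/kg s.c. in the neck at 1 h. Animals observed 30 min in isolation cages for clonic spasms lasting 3–5 s; those without spasms counted protected.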

Each structure is given as a SMILES string.

For orientation: IC50 means the concentration needed to halve the response being measured. A higher IC50 goes with lower potency. As a reminder, the ED50 is the dose that gives a 50% effect, or the effect in half of the subjects. `CC(C)CCNC1=CC(=O)c2ccccc2C1=O`: the 50% inhibitory concentration (IC50) against Cytochrome P450 2B6 was 39.3 µM. Besides, the median effective dose (ED50) in the assay with Mus musculus came to 349 mg/kg.
